Most compounds without a hit are left out; they make up all but 2.8% or so of the library.
Biofilm kill mix – mixture kills Candida albicans biofilm cells; C. albicans biofilm persisters + clotrimazole, fluorescence viability; primary screen in compound mixtures of four per well; inhibition, % at 7.6 µM; hit rate 0.02% among 120,000; AID 1242;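 active means inhibition above 30.3% in the primary screen of four-compound pools, then above 30% when the compound was retested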;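 further: compounds exposed to preformed 24 h biofilms for 48 h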
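Test system: C. albicans biofilms. Buffer or medium: RPMI/MOPS medium, pH 7.0. Timing: 48 h compound exposure at 37 °C. Technique: Alamar Blue fluorescence. Evaluation: percent inhibition of biofilm viability.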
Arbovirus inh – antivirals against arbovirus infection; hit rate 0.37% among 200,000; arbovirus infection cell-based antiviral screen; inhibition, % at 10 µM; AID 1251; in the data active means inhibition above about 30%
Mcl-1 Bim block – inhibitors of Bim-Mcl-1 interaction, human. Bead-based flow cytometry, Bim peptide-Mcl-1 binding. hit rate 0.1% among 190,000. Q07820. inhibition, % at 10 µM; in the data active means inhibition above about 40%
Target sequence (Q07820 whole entry, looked up): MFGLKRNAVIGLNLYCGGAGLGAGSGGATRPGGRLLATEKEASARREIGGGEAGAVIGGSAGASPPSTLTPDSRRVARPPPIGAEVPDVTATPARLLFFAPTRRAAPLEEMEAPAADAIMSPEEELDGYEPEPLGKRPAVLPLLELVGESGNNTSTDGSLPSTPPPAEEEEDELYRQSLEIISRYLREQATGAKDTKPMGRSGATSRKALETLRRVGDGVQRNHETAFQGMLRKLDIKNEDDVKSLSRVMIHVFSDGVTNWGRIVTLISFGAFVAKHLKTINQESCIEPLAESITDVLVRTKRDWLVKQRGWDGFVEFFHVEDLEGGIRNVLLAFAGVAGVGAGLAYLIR
Mcl1 Bid PPI – disrupts binding of human Mcl-1 to Bid peptide; Q07820; TR-FRET Mcl-1/Bid-Dy647 peptide binding, 1536-well; inhibition, % at 21.7 µM; hit rate 0.97% among 220,000; AID 1021;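 active means compounds that cut the binding signal by more than half at the single screening dose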;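 further: His-tagged Mcl-1 with europium anti-His antibody binding Bid BH3 peptide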
m-calpain inh – calpain II (pig) inhibition | purified calpain II, fluorogenic peptide substrate, 30 min | inhibition, % at 16 µM | hit rate 0.37% among 220,000 | AID 1236;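 active means inhibition above about 50%, limit read from the data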
Mcl1 Noxa PPI – disrupts binding of human Mcl-1 to Noxa peptide; Q07820; TR-FRET Mcl-1/Noxa peptide binding, 2 h; inhibition, % at 21.7 µM; hit rate 1.5% among 220,000; AID 1022;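 active means compounds that cut the protein-peptide binding signal by more than 50% relative to plate controls in a single-dose test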;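 further: His-tagged Mcl-1 with rhodamine Noxa BH3 peptide and terbium anti-His antibody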
A number is an active result; i = inactive; nt = no result shown.

SMILES	Biofilm kill mix	Arbovirus inh	Mcl-1 Bim block	Mcl1 Bid PPI	m-calpain inh	Mcl1 Noxa PPI
Cc1ccnc(NC(c2ccccc2O)c2oc(CO)cc(=O)c2O)c1 (stereo not drawn)	i	i	i	i	i	70
O=C(NC1=C(NC2CCS(=O)(=O)C2)C(=O)c2ccccc2C1=O)c1ccccc1 (stereo not drawn)	i	i	i	i	i	70
Cc1cccc(NC(=S)NC2CC3CCCC(C2)N3Cc2ccccc2)c1C (stereo not drawn)	i	i	i	i	i	i
CC(=O)Nc1cccc(OCC(=O)Nc2sccc2C(N)=O)c1	i	nt	nt	i	i	52
O=C1N=C(N2CCOCC2)S/C1=C\c1ccncc1	i	nt	nt	i	i	i
O=C(COc1ccc(Cl)cc1)N1CCN(C(=O)c2cccs2)CC1	i	i	i	i	i	i
O=C(Nc1ccc([N+](=O)[O-])cc1)Nc1ccc(N2CCOCC2)c2nonc12	i	i	i	i	i	94.0
CC(NS(=O)(=O)c1cccc(Cl)c1)C(=O)N(C)C1CCN(C)CC1 (stereo not drawn)	i	i	i	i	i	53
CCOC(=O)Cc1cnc(NC(=O)CSc2nc(N)cc(N)n2)s1	i	i	i	i	i	i
Cc1ccc2nc(/C(C#N)=C\c3ccc(Oc4ccc([N+](=O)[O-])cn4)cc3)[nH]c2c1	i	i	i	i	i	i
Cn1c2c(c(=O)n(C)c1=O)C(CC(=O)Nc1ccccc1)C(=O)N2 (stereo not drawn)	nt	i	i	i	92	i
COc1ccc(NC(=O)/C(Cl)=C(/Cl)S(=O)Cc2ccc(Cl)cc2)cn1 (stereo not drawn)	i	i	i	i	i	53
Cn1c(=O)nc2n(Cc3ccccc3)c3cccc(Cl)c3cc-2c1=O	i	i	i	62	i	i
CCn1c(=O)c2cc(C(=O)Nc3ccc(OC)cc3OC)sc2c2ccccc21	i	nt	nt	i	i	i
Cc1ccc(C(C)C)c(OCCN(C)C)c1	nt	i	i	59.5	i	i
O=C1COc2ccc(C(=O)/C=C/c3ccccc3)cc2N1	i	i	i	i	i	i
COc1ccc(/C=N/NC(=O)c2ccc(COc3cccc4cccnc34)cc2)cc1O	i	nt	nt	i	i	51
CC(=O)Nc1ccc(Oc2cc(NC(C)=O)cc([N+](=O)[O-])c2)cc1	i	i	i	i	i	i
O=c1oc2ccccc2c2c1nnn2CCO	i	i	i	i	i	i
CC(C)OCCCNC(=S)NNC(=O)c1ccc(Cl)c(Cl)c1	i	i	i	i	i	i
O=C(Nc1nc2ccccc2s1)c1ccccc1	i	i	i	i	i	i
O=C(CN1CCc2ccccc2C1)NC1CCCC1	i	i	i	i	i	i
O=C(CN1c2cccc3cccc(c23)S1(=O)=O)Nc1ccc(S(=O)(=O)N2CCOCC2)cc1	i	i	i	i	i	i
O=C(CN1C(=O)c2cccc3cccc1c23)Nc1ccc(S(=O)(=O)N2CCOCC2)cc1	i	i	i	90	i	i
COC(=O)c1oc2ccccc2c1NC(=O)/C=C/C(=O)O	i	i	i	i	i	i
SMILES	Biofilm kill mix	Arbovirus inh	Mcl-1 Bim block	Mcl1 Bid PPI	m-calpain inh	Mcl1 Noxa PPI
O=c1c2c(-c3cccs3)csc2ncn1-n1cccc1	nt	i	i	i	81.5	i
COC(=O)Cc1csc(Nc2ccc(F)c(Cl)c2)n1	i	i	i	i	i	i
CCOc1ccc(-c2ccc(/C=C3/C(=N)N4C(C)=CSC4=NC3=O)o2)c([N+](=O)[O-])c1	i	i	i	68	i	66
Nc1c(S(=O)(=O)c2cccs2)c2nc3ccccc3nc2n1/N=C/c1cccc(O)c1	nt	i	i	i	i	72.8
CN(C)c1ccc(C(CNS(=O)(=O)c2ccc(F)c(F)c2)c2c[nH]c3ccccc23)cc1 (stereo not drawn)	i	i	i	i	i	i
COc1ccc(/C=C/C(=O)Nc2cc(C(F)(F)F)ccc2Cl)cc1OC	i	32	i	i	i	i
O=C(CNC(=O)c1ccc(F)cc1)N/N=C/c1cc(Br)ccc1OC(=O)/C=C/c1ccco1	i	nt	nt	i	i	59
COc1ccc(S(=O)(=O)Nc2ccccc2C(N)=O)cc1OC	i	i	i	i	i	i

Screening results (PubChem BioAssay)
